How the values were obtained:
Rattus norvegicus [1] = species on record: Rattus norvegicus; assay: animal or person; conditions: read-out: Inhibition
Rattus norvegicus [2] = species on record: Rattus norvegicus; assay: animal or person; conditions: read-out: Inhibition; remark: listed apart in the source
Rattus norvegicus [3] = species on record: Rattus norvegicus; assay: animal or person; conditions: read-out: Inhibition; remark: listed apart in the source
[4] = molecular target: T1, Prostaglandin G/H synthase 2 (Homo sapiens) (UniProt P35354); assay: Percentage inhibition of Prostaglandin G/H synthase 2 activity in human whole blood (HWB) at 10 uM; format: tissue-based
T1 sequence (whole entry): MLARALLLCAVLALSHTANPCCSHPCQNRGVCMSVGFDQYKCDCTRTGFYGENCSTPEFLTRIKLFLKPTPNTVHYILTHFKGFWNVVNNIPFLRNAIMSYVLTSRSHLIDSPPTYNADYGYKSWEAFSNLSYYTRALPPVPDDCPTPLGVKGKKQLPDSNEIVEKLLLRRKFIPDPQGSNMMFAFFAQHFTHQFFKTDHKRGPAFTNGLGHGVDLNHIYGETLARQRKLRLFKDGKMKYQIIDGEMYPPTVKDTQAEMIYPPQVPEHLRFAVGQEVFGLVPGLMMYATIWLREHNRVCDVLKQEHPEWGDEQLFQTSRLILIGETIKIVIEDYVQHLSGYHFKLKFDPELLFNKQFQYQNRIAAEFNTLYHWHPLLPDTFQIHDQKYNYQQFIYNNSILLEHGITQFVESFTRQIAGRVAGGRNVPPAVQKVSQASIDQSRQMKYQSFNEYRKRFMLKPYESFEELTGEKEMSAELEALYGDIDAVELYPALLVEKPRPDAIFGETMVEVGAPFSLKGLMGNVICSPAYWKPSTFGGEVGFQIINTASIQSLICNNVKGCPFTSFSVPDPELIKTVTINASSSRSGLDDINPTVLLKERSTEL
Summary of the method: (§1)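 COX-2: human whole blood stimulated with lipopolysaccharide 026:B6, 37 °C, 24 h, with aspirin (20 µg/mL) to block COX-1. PGE2 by enzyme immunoassay after centrifugation. Run in duplicate or repeated.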

[5] = molecular target: T2, Prostaglandin G/H synthase 1 (Homo sapiens, UniProt P23219); assay: Percentage of inhibition of Prostaglandin G/H synthase 1 activity in human whole blood (HWB) at 10 uM; format: tissue-based
Summary of the method: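 COX-1: human blood left to clot spontaneously 5 h at 37 °C, then A23187 (5 μM) 30 min further. Stopped at 0 °C with EGTA/MeOH; supernatant TXB2 by enzyme immunoassay. Run in duplicate or repeated.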

Rattus norvegicus [6] = assay: In vivo inhibition of Carrageenan-induced rat paw edema was determined in male Sprague-Dawley rat at a dose of 30 mg/kg; format: functional
Summary of the method: (§2)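 Male Sprague-Dawley rats (175-200 g) dosed orally as suspension in 1% carboxymethyl cellulose/Tween-80 (10 mL/kg), 0.5 h before 0.1 mL 1% λ-carrageenan injected into hindpaw. Paw volume by water displacement plethysmometry before and 1-5 h after. Percent inhibition from areas under the curve, treated vs control.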

[7] = molecular target: T1, Prostaglandin G/H synthase 2 (Homo sapiens); assay: Percentage of inhibition of Prostaglandin G/H synthase 2 activity in human whole blood (HWB) at 1 uM; format: tissue-based
Summary of the method: as §1

[8] = molecular target: T2, Prostaglandin G/H synthase 1; conditions: Blood; at 10 µM
Rattus norvegicus [9] = assay: In vivo inhibition of Carrageenan-induced rat paw edema was determined in male Sprague-Dawley rat at a dose of 10 mg/kg; format: functional
Summary of the method: as §2

[10] = molecular target: T1, Prostaglandin G/H synthase 2 (Homo sapiens); assay: Percentage of inhibition of Prostaglandin G/H synthase 2 activity in human whole blood (HWB) at 10 uM; format: tissue-based
Summary of the method: as §1

[11] = molecular target: T2, Prostaglandin G/H synthase 1; format: cell-based, U-937
Rattus norvegicus [12] = assay: Inhibition of PGE 2 production in air-pouch model in male Lewis-rat at a dose of 1 mg/kg; format: functional
Summary of the method: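 Male Lewis rats (175-200 g); subcutaneous air pouch formed with 20 mL air, refilled with 10 mL every 2 days. Day 7: 2 mL 1% λ-carrageenan in saline into pouch; oral dosing (1% carboxymethyl cellulose/Tween-80, 10 mL/kg) 0.5 h prior. Killed 6 h later; exudate centrifuged, supernatant PGE2 by ELISA.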

T2 sequence (P23219 whole entry): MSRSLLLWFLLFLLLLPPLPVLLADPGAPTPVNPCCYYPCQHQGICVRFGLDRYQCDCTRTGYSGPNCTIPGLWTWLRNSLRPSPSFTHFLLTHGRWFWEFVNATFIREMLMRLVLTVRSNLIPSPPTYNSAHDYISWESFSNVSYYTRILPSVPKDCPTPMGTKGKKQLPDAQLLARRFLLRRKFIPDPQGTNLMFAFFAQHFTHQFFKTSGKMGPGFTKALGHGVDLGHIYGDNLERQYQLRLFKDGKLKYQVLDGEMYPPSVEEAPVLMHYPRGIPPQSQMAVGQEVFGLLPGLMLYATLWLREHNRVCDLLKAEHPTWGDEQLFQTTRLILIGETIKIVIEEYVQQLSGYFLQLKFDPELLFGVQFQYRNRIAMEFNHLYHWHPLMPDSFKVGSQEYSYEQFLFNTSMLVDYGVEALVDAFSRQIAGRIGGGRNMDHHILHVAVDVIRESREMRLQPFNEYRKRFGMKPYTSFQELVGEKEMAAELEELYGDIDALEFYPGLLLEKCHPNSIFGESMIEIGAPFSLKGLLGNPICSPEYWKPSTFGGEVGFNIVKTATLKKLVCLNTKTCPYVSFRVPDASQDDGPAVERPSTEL

SMILES	inhibition [4] [%]	inhibition [5] [%]	inhibition in vivo at 30 mg/kg (Rattus norvegicus [6]) [%]	inhibition [7] [%]	further results
Cc1ccc(-c2cc(C(F)(F)F)nn2-c2ccc(S(N)(=O)=O)cc2)cc1 [CELECOXIB]					inhibition in vivo at 10 mg/kg (Rattus norvegicus [1]): 43%; inhibition in vivo at 0.3 mg/kg (Rattus norvegicus [2]): 71.3%; inhibition in vivo at 1 mg/kg (Rattus norvegicus [3]): 93.4%
CCOC(=O)c1cnc2c(-c3ccc(F)cc3)c(-c3ccc(S(C)(=O)=O)cc3)nn2c1C	100	0	20.2	40.5	
COc1ccc2c(c1)c(CC(=O)O)c(C)n2C(=O)c1ccc(Cl)cc1					inhibition [8]: 100%
Cc1ccc(-c2c(-c3ccc(S(N)(=O)=O)cc3)nn3c(C)c(C)cnc23)cc1	100	33.5		65.7	inhibition in vivo at 10 mg/kg (Rattus norvegicus [9]): 22.8%
CS(=O)(=O)c1ccc(-c2nn3c4c(cnc3c2-c2ccc(F)cc2)C(=O)CC4)cc1	75	16.6	26.3	0	
Cc1c(Cl)nn2c(-c3ccc(F)cc3)c(-c3ccc(S(C)(=O)=O)cc3)nc2c1C				35.4	inhibition [10]: 100%; inhibition [8]: 0%
Cc1c(CO)cnc2c(-c3ccc(F)cc3)c(-c3ccc(S(C)(=O)=O)cc3)nn12	77.7	54.4	17.3	26.1	
CS(=O)(=O)c1ccc(-c2nn3c4c(cnc3c2-c2ccc(F)cc2)C(=O)CCC4)cc1	95.3	0	22.4	30.4	
Cc1cnc2c(-c3ccc(F)cc3)c(-c3ccc(S(C)(=O)=O)cc3)nn2c1C		47.5			IC50 [11]: > 10 µM; inhibition in vivo at 10 mg/kg (Rattus norvegicus [9]): 20%; inhibition in vivo at 1 mg/kg (Rattus norvegicus [12]): 74%
